Results from ChEMBL document CHEMBL1140881, “Discovery of 13-oxa prostaglandin analogs as antiglaucoma agents: synthesis and biological activity” (Bioorg Med Chem, 2009).
Active and inactive are the calls of the source. The calls are words filed in the database; no cut-off is given here.

What was measured:
Oryctolagus cuniculus [1] = organism: Oryctolagus cuniculus; experiment: Effect on ocular irritation in New Zealand albino rabbit assessed as incidence of conjunctival hyperemia at 1 ug after 1 to 5 hrs; format: functional, Conjunctiva
Procedure, shortened: (§1)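 Topical single 30 µL drop into both eyes of each of five rabbits, doses 0.03–100 µg. Vehicle was trimethamine/boric acid buffer with 4.6% mannitol, HCO-40, 0.01% EDTA and 0.01% benzalkonium chloride, pH 7.4. Eyes were scored at 1, 2, 3 and 5 h. The percent of eyes scoring +2 or greater, pooled across all time points, is reported as study % incidence. Qualitative, with no statistics.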

Oryctolagus cuniculus [2] = organism: Oryctolagus cuniculus; experiment: Effect on ocular irritation in New Zealand albino rabbit assessed as incidence of conjunctival swelling at 1 ug after 1 to 5 hrs; format: functional, Conjunctiva; procedure, shortened: as §1
Macaca fascicularis [3] = organism: Macaca fascicularis; experiment: Toxicity in monkey assessed as drug tolerance; settings: cynomolgus monkey, in vivo
Oryctolagus cuniculus [4] = organism: Oryctolagus cuniculus; experiment: Effect on ocular irritation in New Zealand albino rabbit assessed as incidence of conjunctival swelling at 0.1 ug after 1 to 5 hrs; format: functional, Conjunctiva; procedure, shortened: as §1
Oryctolagus cuniculus [5] = organism: Oryctolagus cuniculus; experiment: Effect on ocular irritation in New Zealand albino rabbit assessed as incidence of ocular discharge at 30 ug after 1 to 5 hrs; format: functional, Eye; procedure, shortened: as §1
Oryctolagus cuniculus [6] = organism: Oryctolagus cuniculus; experiment: Effect on ocular irritation in New Zealand albino rabbit assessed as incidence of conjunctival hyperemia at 0.3 ug after 1 to 5 hrs; format: functional, Conjunctiva; procedure, shortened: as §1
Felis catus [7] = organism: Felis catus; experiment: Toxicity in normotensive cat assessed as discomfort; format: organism-based; settings: in vivo
Macaca fascicularis [8] = organism: Macaca fascicularis; experiment: Inhibition of intraocular pressure in hypertensive monkey at 3 ug, bid after 4th dose measured after 16 hrs; parameters: scale not given: the % may be the effect or the level left
Oryctolagus cuniculus [9] = organism: Oryctolagus cuniculus; experiment: Effect on ocular irritation in New Zealand albino rabbit assessed as incidence of ocular discharge at 0.03 ug after 1 to 5 hrs; format: functional, Eye; procedure, shortened: as §1
Oryctolagus cuniculus [10] = organism: Oryctolagus cuniculus; experiment: Effect on ocular irritation in New Zealand albino rabbit assessed as incidence of conjunctival hyperemia at 10 ug after 1 to 5 hrs; format: functional, Conjunctiva; procedure, shortened: as §1
Macaca fascicularis [11] = organism: Macaca fascicularis; experiment: Inhibition of intraocular pressure in hypertensive monkey at 3 ug, bid after 5th dose; parameters: scale not given: the % may be the effect or the level left
Oryctolagus cuniculus [12] = organism: Oryctolagus cuniculus; experiment: Effect on ocular irritation in New Zealand albino rabbit assessed as incidence of conjunctival swelling at 3 ug after 1 to 5 hrs; format: functional, Conjunctiva; procedure, shortened: as §1
Oryctolagus cuniculus [13] = organism: Oryctolagus cuniculus; experiment: Effect on ocular irritation in New Zealand albino rabbit assessed as incidence of conjunctival hyperemia at 30 ug after 1 to 5 hrs; format: functional, Conjunctiva; procedure, shortened: as §1
Oryctolagus cuniculus [14] = organism: Oryctolagus cuniculus; experiment: Effect on ocular irritation in New Zealand albino rabbit assessed as incidence of conjunctival swelling at 30 ug after 1 to 5 hrs; format: functional, Conjunctiva; procedure, shortened: as §1
Macaca fascicularis [15] = organism: Macaca fascicularis; experiment: Inhibition of intraocular pressure in hypertensive monkey at 3 ug after first instillation; parameters: scale not given: the % may be the effect or the level left
Felis catus [16] = organism: Felis catus; experiment: Acute […] response in normotensive cat assessed as AUC (1 to 5 hrs) at 0.3 ug; format: functional
Procedure, shortened: (§2)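 Conscious cats held in cat bags under uniform room lighting. Horizontal pupil diameter read with a hand-held micrometer, then again at 0.5, 1, 1.5, 2, 2.5, 3, 4 and 5 h after topical dosing. The AUC of pupil diameter change versus time over 1–5 h was computed from group averages. Ranking is qualitative, with no statistics.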

Oryctolagus cuniculus [17] = organism: Oryctolagus cuniculus; experiment: Effect on ocular irritation in New Zealand albino rabbit assessed as incidence of ocular discharge at 3 ug after 1 to 5 hrs; format: functional, Eye; procedure, shortened: as §1
Oryctolagus cuniculus [18] = organism: Oryctolagus cuniculus; experiment: Effect on ocular irritation in New Zealand albino rabbit assessed as incidence of conjunctival hyperemia at 0.03 ug after 1 to 5 hrs; format: functional, Conjunctiva; procedure, shortened: as §1
Macaca fascicularis [19] = organism: Macaca fascicularis; experiment: Inhibition of intraocular pressure in hypertensive monkey at 1 ug, bid; settings: Eye
Oryctolagus cuniculus [20] = organism: Oryctolagus cuniculus; experiment: Effect on ocular irritation in New Zealand albino rabbit assessed as incidence of ocular discharge at 10 ug after 1 to 5 hrs; format: functional, Eye; procedure, shortened: as §1
Oryctolagus cuniculus [21] = organism: Oryctolagus cuniculus; experiment: Effect on ocular irritation in New Zealand albino rabbit assessed as incidence of conjunctival swelling at 0.3 ug after 1 to 5 hrs; format: functional, Conjunctiva; procedure, shortened: as §1
Oryctolagus cuniculus [22] = organism: Oryctolagus cuniculus; experiment: Effect on ocular irritation in New Zealand albino rabbit assessed as incidence of conjunctival hyperemia at 0.1 ug after 1 to 5 hrs; format: functional, Conjunctiva; procedure, shortened: as §1
Oryctolagus cuniculus [23] = organism: Oryctolagus cuniculus; experiment: Effect on ocular irritation in New Zealand albino rabbit assessed as incidence of ocular discharge at 0.1 ug after 1 to 5 hrs; format: functional, Eye; procedure, shortened: as §1
Oryctolagus cuniculus [24] = organism: Oryctolagus cuniculus; experiment: Effect on ocular irritation in New Zealand albino rabbit assessed as incidence of conjunctival hyperemia at 3 ug after 1 to 5 hrs; format: functional, Conjunctiva; procedure, shortened: as §1
Felis catus [25] = organism: Felis catus; experiment: Toxicity in normotensive cat assessed as ocular irritation; format: organism-based, Eye; settings: in vivo
Macaca fascicularis [26] = organism: Macaca fascicularis; experiment: Induction of miosis in monkey; settings: cynomolgus monkey, in vivo
Oryctolagus cuniculus [27] = organism: Oryctolagus cuniculus; experiment: Effect on ocular irritation in New Zealand albino rabbit assessed as incidence of conjunctival swelling at 10 ug after 1 to 5 hrs; format: functional, Conjunctiva; procedure, shortened: as §1
Oryctolagus cuniculus [28] = organism: Oryctolagus cuniculus; experiment: Effect on ocular irritation in New Zealand albino rabbit assessed as incidence of ocular discharge at 1 ug after 1 to 5 hrs; format: functional, organism-based, Eye; procedure, shortened: as §1
Oryctolagus cuniculus [29] = organism: Oryctolagus cuniculus; experiment: Effect on ocular irritation in New Zealand albino rabbit assessed as incidence of ocular discharge at 0.3 ug after 1 to 5 hrs; format: functional, Eye; procedure, shortened: as §1
Oryctolagus cuniculus [30] = organism: Oryctolagus cuniculus; experiment: Effect on ocular irritation in New Zealand albino rabbit assessed as incidence of conjunctival swelling at 0.03 ug after 1 to 5 hrs; format: functional, Conjunctiva; procedure, shortened: as §1
Felis catus [31] = organism: Felis catus; experiment: Acute […] response in normotensive cat assessed as AUC (1 to 5 hrs) at 1 ug; format: functional; procedure, shortened: as §2
Felis catus [32] = organism: Felis catus; experiment: Acute […] response in normotensive cat assessed as AUC (1 to 5 hrs) at 0.1 ug; format: functional; procedure, shortened: as §2
[33] = molecular target: Prostaglandin F2-alpha receptor (Bos taurus, UniProt P37289); experiment: Displacement of [3H]PGF2 alpha from FP receptor in bovine corpus luteum membrane; format: cell membranes
Prostaglandin F2-alpha receptor (Bos taurus, UniProt P37289), sequence (P37289 whole entry): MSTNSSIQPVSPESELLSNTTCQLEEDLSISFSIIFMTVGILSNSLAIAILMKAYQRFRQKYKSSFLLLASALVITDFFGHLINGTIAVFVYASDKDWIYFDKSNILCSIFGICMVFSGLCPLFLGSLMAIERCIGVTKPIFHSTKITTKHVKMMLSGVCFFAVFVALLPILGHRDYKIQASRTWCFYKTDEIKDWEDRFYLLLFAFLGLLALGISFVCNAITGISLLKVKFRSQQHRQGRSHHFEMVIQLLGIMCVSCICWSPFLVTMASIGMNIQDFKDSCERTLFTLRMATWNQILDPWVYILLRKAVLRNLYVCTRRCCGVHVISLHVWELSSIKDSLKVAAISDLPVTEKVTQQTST
Procedure, shortened: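 Nonspecific binding was set with 10 µM unlabeled PGF2α or cloprostenol. Bound and free ligand were separated by vacuum filtration on PEI-soaked GF/B filters and counted. Ki came from nonlinear fitting across several experiments.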

[34] = molecular target: Prostaglandin F2-alpha receptor (Mus musculus) (UniProt P43117); experiment: Agonist activity at FP receptor in Swiss mouse 3T3 cells assessed as [3H]-IP accumulation by scintillation counting relative to control; format: functional, cell-based
Prostaglandin F2-alpha receptor (Mus musculus), sequence (P43117 whole entry): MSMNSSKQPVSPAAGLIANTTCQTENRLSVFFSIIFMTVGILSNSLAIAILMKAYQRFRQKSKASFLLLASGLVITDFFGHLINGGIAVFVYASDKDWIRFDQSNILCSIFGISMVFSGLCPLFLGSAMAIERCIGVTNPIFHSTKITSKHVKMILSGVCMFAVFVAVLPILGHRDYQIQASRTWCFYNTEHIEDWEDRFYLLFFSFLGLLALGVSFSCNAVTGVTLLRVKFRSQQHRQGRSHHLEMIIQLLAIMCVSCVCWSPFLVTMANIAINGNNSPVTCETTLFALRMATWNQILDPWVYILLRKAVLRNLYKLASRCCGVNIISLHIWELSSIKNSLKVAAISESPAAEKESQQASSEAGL
Procedure, shortened: (§3)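 Swiss 3T3 mouse fibroblasts carry an endogenous FP receptor. They were rinsed in DMEM/F-12 with 10 mM LiCl, then exposed to agonist or vehicle in that medium for 60 min at 37 °C. The reaction was stopped with ice-cold 0.1 M formic acid. Total [3H]-IPs were eluted with ammonium formate in formic acid and counted by scintillation. EC50 and Emax came from nonlinear fits of concentration-response curves pooled from several experiments.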

[35] = molecular target: Prostaglandin F2-alpha receptor (Mus musculus, UniProt P43117); experiment: Agonist activity at FP receptor in Swiss mouse 3T3 cells assessed as [3H]-IP accumulation by scintillation counting; format: functional, cell-based; procedure, shortened: as §3
Prostaglandin F2-alpha receptor (Mus musculus, UniProt P43117), sequence (P43117 whole entry): as above

Oryctolagus cuniculus [36] = organism: Oryctolagus cuniculus; experiment: Effect on ocular irritation in New Zealand albino rabbit assessed as incidence of conjunctival swelling 1.8 ug after 1 to 5 hrs; format: functional, Conjunctiva; procedure, shortened: as §1
Oryctolagus cuniculus [37] = organism: Oryctolagus cuniculus; experiment: Effect on ocular irritation in New Zealand albino rabbit assessed as incidence of conjunctival hyperemia at 1.8 ug after 1 to 5 hrs; format: functional, Conjunctiva; procedure, shortened: as §1
Oryctolagus cuniculus [38] = organism: Oryctolagus cuniculus; experiment: Effect on ocular irritation in New Zealand albino rabbit assessed as incidence of ocular discharge 1.8 ug after 1 to 5 hrs; format: functional, Eye; procedure, shortened: as §1

CCCCC[C@H](O)/C=C/[C@@H]1[C@@H](C/C=C\CCCC(=O)O)[C@@H](O)C[C@H]1O [DINOPROST]
Activity (Oryctolagus cuniculus [1]): 100%
Activity (Oryctolagus cuniculus [2]): 40%

CC(C)OC(=O)CCC/C=C\C[C@@H]1[C@@H](OC[C@@H](O)CCc2cccc(C(F)(F)F)c2)[C@H](O)C[C@@H]1O
Activity (Macaca fascicularis [3]): Not Active
Activity (Oryctolagus cuniculus [4]): 38%
Activity (Oryctolagus cuniculus [5]): 0%
Activity (Oryctolagus cuniculus [6]): 8%
Activity (Felis catus [7]): Non-toxic
Activity (Macaca fascicularis [8]): 21%
Activity (Oryctolagus cuniculus [9]): 5%
Activity (Oryctolagus cuniculus [1]): 13%
Activity (Oryctolagus cuniculus [2]): 30%
Activity (Oryctolagus cuniculus [10]): 23%
Activity (Macaca fascicularis [11]): 30%
Activity (Oryctolagus cuniculus [12]): 8%
Activity (Oryctolagus cuniculus [13]): 73%
Activity (Oryctolagus cuniculus [14]): 45%
Activity (Macaca fascicularis [15]): 22%
Activity (Felis catus [16]): 6.57
Activity (Oryctolagus cuniculus [17]): 0%
Activity (Oryctolagus cuniculus [18]): 13%
Activity (Macaca fascicularis [19]): inactive
Activity (Oryctolagus cuniculus [20]): 15%
Activity (Oryctolagus cuniculus [21]): 25%
Activity (Oryctolagus cuniculus [22]): 13%
Activity (Oryctolagus cuniculus [23]): 3%
Activity (Oryctolagus cuniculus [24]): 25%
Activity (Felis catus [25]): Non-toxic
Activity (Macaca fascicularis [26]): Not Active
Activity (Oryctolagus cuniculus [27]): 35%
Activity (Oryctolagus cuniculus [28]): 5%
Activity (Oryctolagus cuniculus [29]): 3%
Activity (Oryctolagus cuniculus [30]): 23%
Activity (Felis catus [31]): 10.2
Activity (Felis catus [32]): 3.12

O=C(O)CCC/C=C\C[C@@H]1[C@@H](OC[C@@H](O)CCc2cccc(C(F)(F)F)c2)[C@H](O)C[C@@H]1O
Ki [33]: 72 nM
Activity [34]: 78%
EC50 [35]: 1.9 nM

O=C(O)CCC/C=C\C[C@@H]1[C@@H](OC[C@H](O)CCc2cccc(C(F)(F)F)c2)[C@H](O)C[C@@H]1O
Ki [33]: 130 nM
Activity [34]: 82%
EC50 [35]: 5.7 nM

O=C(O)CCC/C=C\C[C@@H]1[C@@H](OC[C@H](O)COc2ccccc2)[C@H](O)C[C@@H]1O
Ki [33]: 87 nM
Activity [34]: 67%
EC50 [35]: 68.6 nM

O=C(O)CCC/C=C\C[C@@H]1[C@@H](OC[C@H](O)COc2cccc(Cl)c2)[C@H](O)C[C@@H]1O
Ki [33]: 140 nM
Activity [34]: 86%
EC50 [35]: 62.2 nM

O=C(O)CCC/C=C\C[C@@H]1[C@@H](OC[C@@H](O)COc2ccccc2)[C@H](O)C[C@@H]1O
Ki [33]: 120 nM
Activity [34]: 67%
EC50 [35]: 294 nM

O=C(O)CCC/C=C\C[C@@H]1[C@@H](CC[C@@H](O)CCc2ccccc2)[C@H](O)C[C@@H]1O [LATANOPROST ACID]
Activity (Oryctolagus cuniculus [36]): 40%
Ki [33]: 98 nM
Activity [34]: 85%
Activity (Oryctolagus cuniculus [37]): 45%
Activity (Oryctolagus cuniculus [38]): 20%
EC50 [35]: 31.7 nM

O=C(O)CCC/C=C\C[C@@H]1[C@@H](OC[C@@H](O)COc2cccc(Cl)c2)[C@H](O)C[C@@H]1O
Ki [33]: 680 nM
Activity [34]: 62%
EC50 [35]: 52.4 nM
